The source of these data is ChEMBL document CHEMBL1156768, “The structure-activity relationship of the antimalarial ozonide arterolane (OZ277)” (J Med Chem, 2010).

The subject of data set [1] is Plasmodium berghei. Put plainly: Antiplasmodial activity against Plasmodium berghei infected in NMRI mice (Mus musculus) assessed as curing of parasitaemia at 3 mg/kg, perorally daily once for 3 consecutive days measured after 30 days post-infection. To be noted: route oral. The format is functional. A digest of the protocol: (§1)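 P. berghei-infected NMRI mice, in groups of five, were dosed orally at 3 mg/kg on days +1, +2 and +3 postinfection. Parasitemia reduction, survival time and cure were scored.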

Data set [2] relates to Plasmodium falciparum. Put plainly: Antimalarial activity against chloroquine-sensitive Plasmodium falciparum NF54 infected in human A+ erythrocytes assessed as [3H]hypoxanthine incorporation by semi-automated micro dilution assay. Type of data set: functional, organism-based.
Data set [3] relates to Plasmodium berghei. Put plainly: Antiplasmodial activity against Plasmodium berghei infected in NMRI mice (Mus musculus) assessed as reduction of parasitaemia level at 3 mg/kg, perorally daily once for 3 consecutive days measured after 4 days post-infection. Type of data set: functional. Details: scale not given: the % may be the effect or the level left; call rule not given here. To be noted: route oral. A digest of the protocol: as §1

In data set [4] the test system is Plasmodium falciparum. Kind of data set: Antimalarial activity against chloroquine-resistant Plasmodium falciparum K1 infected in human A+ erythrocytes assessed as [3H]hypoxanthine incorporation by semiautomated micro dilution assay. The format is functional, organism-based.
The nature of data set [5]: Blood clearance in Sprague-Dawley rat at 2.5 to 3.5 mg/kg, iv. Type of data set: ADME, organism-based. Details: dose 2.5-3.5 mg/kg, route intravenous. Particulars: whole blood. In a few lines:
(§2)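 Rats received an IV infusion over 5-10 min through a jugular cannula at 2.5-3.5 mg/kg, in DMSO/aqueous buffer or propylene glycol/ethanol/water. Oral gavage used aqueous suspensions in HPMC or CMC with 0.4% Tween 80 and 0.5% benzyl alcohol. Carotid blood was sampled, and plasma was acetonitrile-precipitated and measured by LC/MS against plasma calibration standards. Values are averages of 2-3 determinations.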

Data set [6] relates to Plasmodium berghei. Put plainly: Antiplasmodial activity against Plasmodium berghei infected in NMRI mice (Mus musculus) assessed as reduction of parasitaemia level at 10 mg/kg, perorally administered 1 day after post-infection measured after 3 days post-infection. The format is functional. Details: scale not given: the % may be the effect or the level left. Particulars: route oral. A digest of the protocol: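 Groups of five NMRI mice infected with P. berghei received a single oral dose on day 1 postinfection. Read-out was percent reduction in parasitemia on day 3 postinfection. Individual measurements differed by less than 10%.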

Data set [7] is described as follows: Half life in Sprague-Dawley rat at 2.5 to 3.5 mg/kg, iv. Type of data set: ADME, organism-based. Particulars: in vivo. Details: dose 2.5-3.5 mg/kg, route intravenous. A digest of the protocol:
as §2

Data set [8] in a line: Oral bioavailability in Sprague-Dawley rat. To be noted: in vivo. Type of data set: ADME, organism-based. A digest of the protocol: as §2
Data set [9] is described as follows: Plasma clearance in Sprague-Dawley rat at 2.5 to 3.5 mg/kg, iv. Type of data set: ADME, organism-based. Details: dose 2.5-3.5 mg/kg, route intravenous. In a few lines:
as §2

The nature of data set [10]: Volume of distribution in Sprague-Dawley rat at 2.5 to 3.5 mg/kg, iv. Type of data set: ADME, organism-based. Details: dose 2.5-3.5 mg/kg, route intravenous. To be noted: in vivo. In a few lines:
as §2

Data set [11] deals with Rattus norvegicus. Put plainly: Liver toxicity in Sprague-Dawley rat at 300 mg/kg, po daily once for 5 days. Type of data set: organism-based. Details: dose 300 mg/kg, route oral. Particulars: in vivo, 120 h. A digest of the protocol:
(§3)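 Preliminary toxicology was run in male rats given daily oral doses for five days.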

The target of another data set is Cytochrome P450 2C9 (Homo sapiens, UniProt P11712). Put plainly: Inhibition of human CYP2C9 up to 50 uM. The format is ADME.
The target in the next data set is Cytochrome P450 3A4 (Homo sapiens, UniProt P08684). Kind of data set: Inhibition of human CYP3A4 up to 50 uM. The format is ADME.
For data set [12], the system named is Rattus norvegicus. Put plainly: Renal toxicity in Sprague-Dawley rat at 300 mg/kg, po daily once for 5 days. Type of data set: organism-based. Details: dose 300 mg/kg, route oral. To be noted: in vivo, 120 h. A digest of the protocol:
as §3

Another data set addresses Cytochrome P450 2D6 (Homo sapiens, UniProt P10635). Put plainly: Inhibition of human CYP2D6 up to 50 uM. The format is ADME.
Data set [13] has as its system Rattus norvegicus. Kind of data set: Neurotoxicity in Sprague-Dawley rat at 300 mg/kg, po daily once for 5 days. Type of data set: toxicity, organism-based. Details: dose 300 mg/kg, route oral. To be noted: in vivo, 120 h. A digest of the protocol: as §3
Data set [14] relates to Rattus norvegicus. Kind of data set: Lymphatic organ toxicity in Sprague-Dawley rat at 300 mg/kg, po daily once for 5 days. Details: dose 300 mg/kg, route oral. Type of data set: organism-based. To be noted: in vivo, 120 h. A digest of the protocol: as §3
Data set [15] relates to Plasmodium berghei. Put plainly: Antiplasmodial activity against Plasmodium berghei infected in NMRI mice (Mus musculus) assessed as mice (Mus musculus) survival days at 3 mg/kg, perorally daily once for 3 consecutive days measured after 4 days post-infection. Type of data set: functional. Particulars: route oral. In a few lines:
as §1

Data set [16] in a line: Partition coefficient, log D in octanol/buffer at pH 7.4 by chromatographic method. The format is physicochemical.

Sequence of Cytochrome P450 2C9 (P11712 whole entry): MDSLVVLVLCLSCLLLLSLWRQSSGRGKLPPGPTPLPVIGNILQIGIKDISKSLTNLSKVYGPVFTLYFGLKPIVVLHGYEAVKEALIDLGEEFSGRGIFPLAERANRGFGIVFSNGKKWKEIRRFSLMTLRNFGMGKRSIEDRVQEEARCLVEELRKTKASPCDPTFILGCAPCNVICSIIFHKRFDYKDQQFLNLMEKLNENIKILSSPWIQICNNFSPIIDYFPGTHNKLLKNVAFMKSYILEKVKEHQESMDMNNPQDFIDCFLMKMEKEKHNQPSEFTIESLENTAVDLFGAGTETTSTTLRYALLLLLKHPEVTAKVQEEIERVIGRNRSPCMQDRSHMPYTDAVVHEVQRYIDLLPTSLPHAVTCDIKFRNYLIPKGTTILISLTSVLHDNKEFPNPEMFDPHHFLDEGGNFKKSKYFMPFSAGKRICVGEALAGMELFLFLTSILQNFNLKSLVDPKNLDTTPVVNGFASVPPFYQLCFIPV
Sequence of Cytochrome P450 2D6 (P10635 whole entry): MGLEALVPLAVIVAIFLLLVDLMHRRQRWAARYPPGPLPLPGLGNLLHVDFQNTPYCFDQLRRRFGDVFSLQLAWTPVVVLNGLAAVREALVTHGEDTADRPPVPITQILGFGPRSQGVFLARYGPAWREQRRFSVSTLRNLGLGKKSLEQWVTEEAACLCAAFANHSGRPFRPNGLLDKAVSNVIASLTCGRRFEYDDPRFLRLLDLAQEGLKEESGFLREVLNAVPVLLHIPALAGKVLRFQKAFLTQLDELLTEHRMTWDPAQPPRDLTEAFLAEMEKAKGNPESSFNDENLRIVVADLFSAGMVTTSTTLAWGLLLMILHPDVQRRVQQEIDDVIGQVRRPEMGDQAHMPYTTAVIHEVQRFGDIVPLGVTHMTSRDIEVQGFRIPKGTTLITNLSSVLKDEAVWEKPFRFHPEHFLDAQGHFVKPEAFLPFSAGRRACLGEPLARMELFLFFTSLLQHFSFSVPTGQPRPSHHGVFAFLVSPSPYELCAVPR
Sequence of Cytochrome P450 3A4 (P08684 whole entry): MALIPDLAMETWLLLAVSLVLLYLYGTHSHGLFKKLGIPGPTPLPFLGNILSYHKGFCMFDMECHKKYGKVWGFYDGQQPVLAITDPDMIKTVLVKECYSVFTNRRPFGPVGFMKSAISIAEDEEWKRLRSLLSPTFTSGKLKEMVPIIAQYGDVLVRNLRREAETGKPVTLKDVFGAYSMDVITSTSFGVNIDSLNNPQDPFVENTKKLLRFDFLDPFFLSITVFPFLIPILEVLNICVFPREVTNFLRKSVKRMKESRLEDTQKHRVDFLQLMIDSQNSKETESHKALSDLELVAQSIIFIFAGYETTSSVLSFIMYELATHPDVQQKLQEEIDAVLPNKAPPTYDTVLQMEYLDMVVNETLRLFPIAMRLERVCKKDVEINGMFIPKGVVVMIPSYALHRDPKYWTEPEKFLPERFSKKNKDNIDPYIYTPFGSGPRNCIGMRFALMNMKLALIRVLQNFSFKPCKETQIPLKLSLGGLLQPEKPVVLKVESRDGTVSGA

Broadly, the IC50 is the concentration needed to halve the response being measured. Broadly, the clearance is a measure of how efficiently the substance is removed, as volume per time. For orientation: half-life means the time in which the quantity being followed falls by half. A word on the bioavailability: it is the share of a dose that reaches the circulation, judged against a reference dose that is usually intravenous. As usually defined, the Vd is a proportionality between amount in the body and measured concentration, not a real space. With `Cc1ccc(S(=O)(=O)O)cc1.O=C(C[C@H]1CC[C@]2(CC1)OO[C@]1(O2)C2CC3CC(C2)CC1C3)N1CCNCC1`, the figures for the Activity in the data set with Plasmodium berghei [1], with Plasmodium berghei [3] and in the data set on Plasmodium berghei [6] were 0%, more than 99.9% and more than 99.9%, respectively. Besides, the IC50 in the data set on Plasmodium falciparum [2] stood at 0.24 ng/mL; in the data set with Plasmodium falciparum [4], 0.21 ng/mL. Further, the clearance was 56.3 mL/min/kg in [5] and 168 mL/min/kg in data set [9]. The half-life in data set [7] was 1.7 h. Moreover, the bioavailability in data set [8] is 37%. Moreover, in data set [10], the Vd was 25 L/kg.
Take `Cc1ccc(S(=O)(=O)O)cc1.NC1CCN(C(=O)C[C@H]2CC[C@]3(CC2)OO[C@]2(O3)C3CC4CC(C3)CC2C4)CC1`: the Activity entry is listed as “Non-toxic” in the data set with Rattus norvegicus [11]; 60% in the data set with Plasmodium berghei [1]; “Not Active” on Cytochrome P450 2C9; more than 99.9% in the data set with Plasmodium berghei [3]; “Not Active” at Cytochrome P450 3A4; “Non-toxic” in the data set on Rattus norvegicus [12]. The Activity in the data set with Plasmodium berghei [6] was more than 99.9%; at Cytochrome P450 2D6 it was “Not Active”; with Rattus norvegicus [13], “Non-toxic”; with Rattus norvegicus [14], “Non-toxic”. In addition, the IC50 in the data set on Plasmodium falciparum [2] stood at 0.39 ng/mL. The clearance is 39.1 mL/min/kg in [5] and 157 mL/min/kg in data set [9]. In addition, in data set [7], the half-life came out at 1.38 h. The bioavailability in data set [8] amounted to 78%. In the data set on Plasmodium berghei [15], the Survival was found to be 27 days. For the same compound, in data set [10], the Vd amounted to 19 L/kg.
In general, chromatographic logD refers to a lipophilicity value derived from retention on a column. As for `CC(C)(N)CNC(=O)C[C@H]1CC[C@]2(CC1)OO[C@]1(O2)C2CC3CC(C2)CC1C3.Cc1ccc(S(=O)(=O)O)cc1` [ARTEROLANE], the Activity result in the data set with Rattus norvegicus [11] is on record as “Non-toxic”; in the data set on Plasmodium berghei [1] it was 0%; at Cytochrome P450 2C9 it was “Not Active”; in the data set on Plasmodium berghei [3], more than 99.9%; on Cytochrome P450 3A4, “Not Active”; in the data set with Rattus norvegicus [12] it was “Non-toxic”. The Activity in the data set with Plasmodium berghei [6] is 99.9%; on Cytochrome P450 2D6, “Not Active”; with Rattus norvegicus [13], “Non-toxic”; in the data set on Rattus norvegicus [14], “Non-toxic”. In addition, the IC50 in the data set on Plasmodium falciparum [2] worked out at 0.91 ng/mL; with Plasmodium falciparum [4], 1 ng/mL. In addition, the clearance in [5] was found to be 62 mL/min/kg; in data set [9], 141 mL/min/kg. The compound further registered a chromatographic logD in data set [16] of 2.9. Further, the half-life in data set [7] was determined as 1.27 h. This compound also displayed a bioavailability in [8] of 26%. The Survival with Plasmodium berghei [15] worked out at 11.4 days. Further, in [10], the distribution volume (Vd) turned out to be 16 L/kg.
With `C[C@H]1[C@H](OC(=O)CCC(=O)O)O[C@@H]2O[C@@]3(C)CC[C@H]4[C@H](C)CC[C@@H]1[C@@]24OO3` [ARTESUNATE], the Activity result with Rattus norvegicus [11] is given as “Non-toxic”; in the data set with Plasmodium berghei [3], 70%; with Rattus norvegicus [12], “Non-toxic”; with Rattus norvegicus [13], “Non-toxic”; in the data set with Rattus norvegicus [14], “Non-toxic”. Besides, the Survival in the data set on Plasmodium berghei [15] was determined as 9.2 days.
